T cruzi growth-1 = blocks T. cruzi growth in NIH3T3 culture | AID 624255 | T. cruzi beta-gal in NIH3T3, GalScreen luminescence, 90 h | inhibition, % at 8.34 µM | 77,000 tested, 5.9% active;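 active means mean inhibition above about 93%, with at least 55% of replicates each passing it, limit read from the data, passing the limit was not always enough; inconclusive means only one of those two conditions holds; inactive means neither condition holds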
KDM4C inh = KDM4C (human) demethylase inhibition. Q9H3R0. GST-KDM4C 2-372, H3K9me3 peptide, LANCE TR-FRET. inhibition, % at 12.5 µM. 96,000 tested, 0.15% active;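 active means mean replicate inhibition above about 25%, with at least 55% of replicates also reaching it, limit read from the data, passing the limit was not always enough; inconclusive means only one of those two conditions met; inactive means neither condition met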
Target sequence (Q9H3R0 2-372 limits assumed): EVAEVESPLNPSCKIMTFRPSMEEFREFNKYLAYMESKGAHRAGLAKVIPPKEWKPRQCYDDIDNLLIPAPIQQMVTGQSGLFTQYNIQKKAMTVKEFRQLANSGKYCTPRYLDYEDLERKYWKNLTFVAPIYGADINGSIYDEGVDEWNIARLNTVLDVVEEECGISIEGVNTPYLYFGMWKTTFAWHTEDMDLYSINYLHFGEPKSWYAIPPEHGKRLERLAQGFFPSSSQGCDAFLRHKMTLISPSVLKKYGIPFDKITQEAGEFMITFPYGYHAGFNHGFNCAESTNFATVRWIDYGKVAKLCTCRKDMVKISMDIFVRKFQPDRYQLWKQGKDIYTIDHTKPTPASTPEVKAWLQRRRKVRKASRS
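Material: GST-tagged GASC-1 (JMJD2C) catalytic fragment, aa 2-372 / Quantity: enzyme final amount 10 nM / Medium: HEPES buffer, pH 7.5, plus ascorbate / Doses: one test concentration per compound / Incubation: 30 min reaction, 60 min detection, RT / Measured by: LANCE TR-FRET / Read-out: inhibition from TR-FRET ratio decrease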
IDH1 R132H inh = blocks human IDH1 R132H reductase activity; O75874; inhibition, % at 10 µM; AID 624101; 70,000 tested, 0.18% active; diaphorase/resazurin fluorescence, 60 min; in the data active means inhibition above about 34%; inconclusive means no clear call, values can overlap the other calls; inactive means below about 11%;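 further: 0% = DMSO and 100% = no enzyme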
T cruzi growth-2 = Trypanosoma cruzi proliferation inhibition; shares compounds with T cruzi growth-1; inhibition, % at 8.35 µM; T. cruzi beta-gal in NIH3T3, GalScreen luminescence, 90 h; 5,600 tested, 72% active;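 active means mean replicate inhibition above about 95% and at least 55% of replicates individually reaching it, limit read from the data; inconclusive means only one of the two criteria is met; inactive means neither criterion is met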
T cruzi growth-3 = inhibitors of T. cruzi proliferation | shares compounds with T cruzi growth-1 | T. cruzi beta-gal in NIH3T3, GalScreen luminescence, 90 h | inhibition, % at 2.09 µM | 5,600 tested, 21% active;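 active means mean inhibition above about 95%, with at least 55% of replicates also reaching it, limit read from the data; inconclusive means meets just one of the two conditions; inactive means meets neither condition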;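 further: plate controls were neutral control median for no effect and positive control median for full effect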
3T3 cytotox = cytotoxicity in mouse NIH/3T3 fibroblasts; cytotoxicity (signal decrease), % at 8.35 µM; 5,600 tested, 14% active; shares compounds with T cruzi growth-1; NIH/3T3 viability, CellTiter-Glo ATP luminescence, 90 h;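 active means mean signal decrease across replicates above about 35% based on untreated-well scatter, with enough replicates individually passing, limit read from the data; inconclusive means no rule stated though some were filed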;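 further: 0% = median of neutral control wells and 100% = median of positive control wells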
3T3 cytotox 2 = kills mouse NIH/3T3 fibroblasts. AID 651744. inhibition, % at 24.9 µM. NIH/3T3 viability, CellTiter-Glo ATP luminescence, 90 h. shares compounds with T cruzi growth-1. 5,600 tested, 56% active;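 active means mean loss of cell viability signal at or above a set limit, and enough replicates individually reaching it; inconclusive means meets only the mean limit or only the replicate share; inactive means meets neither condition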;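 further: 0% = median of neutral control wells and 100% = median of positive control wells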
The depositor's hits bear a star; ? = inconclusive; nt = no result given; ! = not active in a repeat. The entries come from a sample that favours hits as a whole.

SMILES	T cruzi growth-1	KDM4C inh	IDH1 R132H inh	T cruzi growth-2	T cruzi growth-3	3T3 cytotox	3T3 cytotox 2
CSc1cccc(NC(=O)CNS(=O)(=O)c2ccc(F)cc2)c1	nt	nt	0	nt	nt	nt	nt
CN(C)C(=O)c1cccc(-c2ccc([C@@H]3[C@H]4CN(Cc5cccnc5)CCCCN4[C@H]3CO)cc2)c1	53	3	nt	nt	nt	nt	nt
O=C(Oc1ccc2ccccc2c1)c1ccccc1S(=O)(=O)c1ccccc1[N+](=O)[O-]	nt	nt	1	nt	nt	nt	nt
C[C@@H]1CN([C@@H](C)CO)S(=O)(=O)c2ccc(C#CC(C)(C)O)cc2O[C@H]1CN(C)Cc1ccncc1	100*	0	2	100*	76	12	56*
CCCC#Cc1ccc([C@@H]2[C@@H](C#N)N(C(=O)C3CCCCC3)[C@@H]2CO)cc1	103*	0	nt	100*	91	2	14
CN(c1cccc(NC(=O)c2ccc(CN3CCOCC3)cc2)c1)S(C)(=O)=O	nt	nt	1	nt	nt	nt	nt
C[C@H]1CN([C@@H](C)CO)S(=O)(=O)c2ccc(C#Cc3ccccc3F)cc2O[C@H]1CN(C)C(=O)Cc1ccccc1	125*	-1	0	109*	65	26	103*
C[C@H](CO)N1C[C@H](C)[C@@H](CN(C)Cc2ccncc2)Oc2cc(C#CCN(C)C)ccc2S1(=O)=O	7	4	5	nt	nt	nt	nt
C[C@@H]1CCCCO[C@@H](CN(C)CC2CCCCC2)[C@H](C)CN([C@H](C)CO)C(=O)c2cc(NC(=O)Nc3cccc4ccccc34)ccc2O1	120	-2	-3	nt	nt	nt	nt
C[C@H](CO)N1C[C@H](C)[C@H](CN(C)C)Oc2cc(C#CC3CCCCC3)ccc2S1(=O)=O	98*	1	0	106*	55	48*	103*
C[C@H]1CN([C@@H](C)CO)S(=O)(=O)c2ccc(C#CC(C)(C)O)cc2O[C@H]1CN(C)Cc1ccc(F)cc1	nt	1	0	nt	nt	nt	nt
Cc1cccc2c(C(=O)NCCc3ccc(S(N)(=O)=O)cc3)cc(-c3ccccc3Cl)nc12	nt	nt	0	nt	nt	nt	nt
COC(=O)c1cc(OC)c(OC)cc1NC(=O)C(C)Oc1ccc(Br)cc1 (configuration not stated)	nt	nt	0	nt	nt	nt	nt
O=C(CSc1nnc(-c2ccccc2)o1)Nc1cccc(F)c1	nt	nt	0	nt	nt	nt	nt
CCC(=O)N1CCCCN2[C@H](CO)[C@H](c3ccc(C#Cc4ccccc4)cc3)[C@@H]2C1	117*	-1	nt	104*	85	52*	58*
COc1cccc(S(=O)(=O)N2CCCCN3[C@H](CO)[C@@H](c4ccc(C#CC5CC5)cc4)[C@H]3C2)c1	104*	-2	nt	98*	86	45*	105*
Cc1cc2nn(-c3ccc(C(C)C)cc3)nc2cc1NC(=O)COc1ccccc1[N+](=O)[O-]	nt	nt	1	nt	nt	nt	nt
Cc1ccc(S(=O)(=O)N(C)C[C@@H]2OCCCC[C@@H](C)Oc3ccc(NC(=O)NC4CCCCC4)cc3C(=O)N([C@@H](C)CO)C[C@H]2C)cc1	40	0	3	nt	nt	nt	nt
Cc1nc2nc[nH]n2c(=O)c1NS(=O)(=O)c1cccs1	nt	nt	0	nt	nt	nt	nt
CC1(C)Cc2c(c(N3CCOCC3)nc3sc4c(=O)[nH]nnc4c23)CO1	nt	nt	0	nt	nt	nt	nt
N#Cc1cccc(-c2ccc3c(c2)[C@@H]2[C@@H](CCN2S(=O)(=O)c2ccccc2F)[C@H](CO)N3)c1	108*	-3	nt	106*	87	46*	92*
CN(C)C(=O)c1ccc(-c2ccc([C@H]3[C@@H](CO)N4CCCCN(CCC(F)(F)F)C[C@H]34)cc2)cc1	101*	0	nt	100*	89	-9	-5
CC(C)CC#Cc1ccc([C@@H]2[C@@H](CO)N3CCCCN(C(=O)Nc4ccccc4)C[C@H]23)cc1	?	0	nt	94	84	59*	106*
C[C@@H]1CN([C@@H](C)CO)C(=O)Cc2cc(NC(=O)Cc3ccccc3)ccc2O[C@@H]1CN(C)Cc1ccccc1	57	6	nt	nt	nt	nt	nt
COc1ccc(-c2nnc3c4ccccc4c(C)nn23)cc1S(=O)(=O)NC(C)c1ccccc1 (configuration not stated)	nt	nt	0	nt	nt	nt	nt

Assay outcomes as filed in PubChem.
